# Efa HMGR inh: inhibitors of class II HMG-CoA reductase from Enterococcus faecalis. AID 1066. 0.41% of 190,000 active. purified E. faecalis HMGR, NADPH absorbance 340 nm kinetic. inhibition, % at 10 µM;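 active = inhibition above a set limit, the median over all tested compounds plus 3 SD, cut at about 9.5% in these data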;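 note: enzyme runs in reverse so mevalonate oxidation gives rising NADPH absorbance; 0% = complete reaction with DMSO and 100% = background rate lacking mevalonate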
# MT stabilizer: stabilizes microtubules in HeLa cells; HeLa tubulin immunostaining HCS, 24 h; share of cells brighter than vehicle mean+2SD; 0.83% of 200,000 active; % tubulin-high responders, % at 10 µM;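 active = plate Z-score above 3 for both tubulin-high and condensed-nucleus cell shares, with cell loss under 80%, at 10 µM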;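 note: anti alpha tubulin signal scored within the nucleus-defined area of each cell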
# Tb hexokinase: T. brucei hexokinase 1 inhibition. inhibition, % at 10 µM. recombinant TbHK1, G6PDH-coupled NADH A340. AID 1430. 0.11% of 220,000 active;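 active = inhibition of 50% or more in the single-dose primary screen; inactive = inhibition below 50%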
# EP2 antag: blocks the human prostaglandin E2 receptor EP2; P43116; C6 glioma cells expressing human EP2, cAMP TR-FRET; cells stimulated with saturating PGE2; inhibition, % at 25 µM; 0.52% of 260,000 active; AID 1422;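 active = percent inhibition above 40 after rounding to a whole number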;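 note: rat C6 glioma host cells with rolipram phosphodiesterase inhibitor present; the protocol text gives 20 µM as final concentration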
# Target sequence (P43116 whole entry, looked up): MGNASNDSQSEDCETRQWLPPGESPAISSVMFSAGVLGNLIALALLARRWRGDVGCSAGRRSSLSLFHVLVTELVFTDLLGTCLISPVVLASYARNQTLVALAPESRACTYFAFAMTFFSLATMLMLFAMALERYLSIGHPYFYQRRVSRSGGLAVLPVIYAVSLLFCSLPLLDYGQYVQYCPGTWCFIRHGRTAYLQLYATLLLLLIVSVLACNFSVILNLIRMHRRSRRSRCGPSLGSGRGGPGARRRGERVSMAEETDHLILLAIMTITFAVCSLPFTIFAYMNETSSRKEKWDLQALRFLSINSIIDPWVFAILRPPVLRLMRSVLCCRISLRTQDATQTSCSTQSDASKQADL
# b-catenin transl: modulators of beta-catenin nuclear translocation. nuclear translocation activity, % at 5 µM. 0.3% of 190,000 active. AID 1665. HeLa beta-catenin nuclear translocation, immunofluorescence imaging;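 active = nuclear translocation activity above 50% at 5 µM, with a well cell count of 50 or more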;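 note: per-cell ratio of nuclear to cytoplasmic median beta-catenin stain intensity; plate controls were DMSO negative control for no effect and GSK-3 inhibitor IX positive control for full effect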
#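 System: HeLa cells, endogenous beta-catenin; compound dosing: 5 µM primary single dose, 0.1% DMSO, 0.02–20 µM confirmation series; incubation: 24 h compound exposure at 37°C, 5% CO2; signal: beta-catenin immunofluorescence imaging with DAPI; evaluation: % activation, nuclear-to-cytoplasmic median beta-catenin signal ratio per cell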
# EP2 mod: modulators of human EP2 prostaglandin E2 receptor. P43116. EP2-expressing cells, cAMP HTRF FRET, PGE2 co-stimulation. induction, % at 25 µM. 0.83% of 260,000 active. AID 940;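 active = compounds whose cAMP rise, as percent of the full-agonist control response, exceeds 60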;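 note: rat C6 glioma line stably carrying human EP2 under a CMV promoter; the protocol text gives 20 µM as final concentration; 100% = response of wells given 1 µM PGE2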
# Active calls of the source: *; nt = no result shown; ! = not confirmed by another sample. Hits are enriched below; roughly 2.4% of the tested compounds scored in any of these assays.
SMILES,Efa HMGR inh,MT stabilizer,Tb hexokinase,EP2 antag,b-catenin transl,EP2 mod
Cc1ccccc1NS(=O)(=O)c1ccc(N2CCCC2=O)cc1,-2,37*,-2,4,100*,-12
O=C(NCc1cccs1)C1CC(c2ccc(Cl)cc2)=NO1 (stereo not given),-11,3,1,10,1,-97
O=C(Nc1ccccc1O)c1ccccn1,nt,nt,nt,3,nt,3
Cc1cccc(N(C(=O)c2csnn2)C(C(=O)NC2CCCC2)c2cccs2)c1 (stereo not given),nt,nt,nt,3,nt,33
C=CCn1c(C)cc(C(=O)CSc2nnc(NCc3ccccc3)s2)c1C,-1,40*,-3,nt,-4,2
COc1ccccc1/C=C/C(=O)OCC(=O)Nc1cc(C(F)(F)F)ccc1N1CCOCC1,-3,19*,-13,6,0,12
Cc1ccc(-c2ccc(C3C(C#N)=C(N)Oc4n[nH]c(C)c43)o2)cc1 (stereo not given),-7,6,-11,14,0,-12
Cc1cc(C)n(-c2cc(C(C)(C)C)nc3c(-c4ccccc4)cnn23)n1,nt,nt,-26,4,0,0
COc1ccc(-c2noc(=O)n2Cc2cc(C)ccc2C)cc1,7,11*,-2,5,4,51
O=c1[nH]c(/C=C2\C=Nc3ccccc32)c(O)n1Cc1ccccc1F,-10,2,-3,5,1,-57
S=c1nc[nH]c2c1[nH]c1ccc(Cl)cc12,nt,nt,-9,10,0,61*
Cc1cc2c(C)ccc(C)c2nc1SCC(=O)Nc1c(C)cccc1C,nt,nt,nt,7,nt,-1
C#CCSc1nnc(CSc2nc3ccccc3s2)n1-c1ccccc1,-2,3,17,7,-2,33
COc1ccc(-c2cn3cccnc3n2)cc1NC(=O)c1cc(OC)c(OC)c(OC)c1,9.6*,3,-10,5,1,-63
CCOc1ccc(S(=O)(=O)Nc2nc3ccccc3nc2N2CCN(C)CC2)cc1,-10,1,-20,17,-5,3
Cn1c(SCC(=O)c2ccc(Br)cc2)nnc1-c1ccncc1,nt,nt,nt,7,nt,-15
COc1ccc(CN2CCC(O)(c3ccccc3)C2)cc1Cn1cccn1 (stereo not given),nt,nt,nt,7,nt,-74
O=C(CCc1ccccc1)NC(c1cccs1)c1cc(Cl)c2cccnc2c1O (stereo not given),-3,10*,28,5,0,22
COCCOC(=O)c1c(NC(=O)CN2CCOCC2)sc(C(N)=O)c1C,17*,5,0,7,-3,10
CCOc1ccc(NC(=O)CSc2n[nH]c(-c3ccccc3O)n2)cc1,nt,nt,nt,8,nt,-32
Cc1c(C(=O)C(=O)N2c3ccc(F)cc3CCC2C)c2ccccc2n1C (stereo not given),-5,6,-20,4,68*,6
COc1cccc(NC(=O)c2ccc3c(c2)N(CC(=O)Nc2ccccc2OC)C(=O)C(C)(C)O3)c1,nt,nt,nt,10,nt,-17
Cc1sc2nc(C(C)C)n3c(SCC(=O)N4CCN(C(=O)c5ccco5)CC4)nnc3c2c1C,nt,nt,nt,7,nt,20
Cc1oc(-c2ccccc2Cl)nc1CN1CCCCC1c1cccnc1 (stereo not given),-2,nt,-4,12,1,7
Clc1nssc1=Nc1ccc(Br)cc1,5,2,6,10,0,-90
SMILES,Efa HMGR inh,MT stabilizer,Tb hexokinase,EP2 antag,b-catenin transl,EP2 mod
CN(C)Cc1c(-c2ccc(Cl)cc2)nc2ccccn12,-6,3,2,11,-2,-18
O=C(Nc1ccccc1N1CCCCC1)c1ccco1,-5,2,0,11,0,64*
Cc1nn2cc(-c3cccc(Cl)c3)cnc2c1Cl,5,20*,-3,2,70*,-9
C=CCSc1nc2ccccc2c(=O)n1C1CCOC(C)(C)C1 (stereo not given),nt,nt,-19,5,0,76*
Cn1cc(C(=O)CCl)c2ccccc21,0,1,-7,11,2,-17
COc1cc(C(=O)N2CCN(c3ccc(C)cc3C)CC2)cc(OC)c1OC,-9,27*,4,11,27,5
COc1ccc(-c2cn3c(C)c(C(=O)Nc4cc(NC(C)=O)ccc4OC)sc3n2)cc1,0,34*,-33,nt,3,-10
CC(C)(C)NC(=O)c1cccc2c1OC(C)(C)C2,0,2,3,5,1,40
CCCCCCCCOC(=O)C1=C(C)Nc2nnnn2C1c1cccs1 (stereo not given),1,2,10,3,nt,66*

# Screening results deposited in PubChem BioAssay by several laboratories.
